Results published in ChEMBL document CHEMBL1148955, “Chemical constituents from the Colombian medicinal plant Maytenus laevis” (2004).
The source made the active and inactive calls. No cut-off for these calls is given here.

Columns and labels:
[1] = test system: PBMC; assay: Induction of IL6 production in human PBMC at 1 ug/ml after 48 hrs by ELISA; assay type: functional
Summary of the method: (§1)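 PBMCs were isolated from heparinized venous blood by Ficoll-Hypaque density gradient centrifugation. Cells were cultured at 1 × 10^6/mL in RPMI 1640 with 10% fetal calf serum, with or without compound at 1 or 10 µg/mL, for 48 h at 37 °C. Cytokines in the culture supernatants were measured by commercial ELISA kits.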

[2] = test system: PBMC; assay: Induction of IL6 production in human PBMC at 10 ug/ml after 48 hrs by ELISA; assay type: functional; summary of the method: as §1
[3] = test system: PBMC; assay: Induction of IL12 production in human PBMC at 1 ug/ml after 48 hrs by ELISA; assay type: functional; summary of the method: as §1
[4] = test system: PBMC; assay: Induction of IL12 production in human PBMC at 10 ug/ml after 48 hrs by ELISA; assay type: functional; summary of the method: as §1
[5] = test system: PBMC; assay: Induction of TNFalpha production in human PBMC at 1 ug/ml after 48 hrs by ELISA; assay type: functional; summary of the method: as §1
[6] = test system: PBMC; assay: Induction of TNFalpha production in human PBMC at 10 ug/ml after 48 hrs by ELISA; assay type: functional; summary of the method: as §1
[7] = test system: PBMC; assay: Induction of IFN-gamma production in human PBMC at 1 ug/ml after 48 hrs by ELISA; assay type: functional, cell-based; summary of the method: as §1
[8] = test system: PBMC; assay: Induction of IFN-gamma production in human PBMC at 10 ug/ml after 48 hrs by ELISA; assay type: functional, cell-based; summary of the method: as §1
[9] = test system: PBMC; assay: Induction of IL4 production in human PBMC at 1 ug/ml after 48 hrs by ELISA; assay type: functional, cell-based; summary of the method: as §1
[10] = test system: PBMC; assay: Induction of IL4 production in human PBMC at 10 ug/ml after 48 hrs by ELISA; assay type: functional, cell-based; summary of the method: as §1
[11] = test system: PBMC; assay: Induction of IL10 production in human PBMC at 1 ug/ml after 48 hrs by ELISA; assay type: functional, cell-based; summary of the method: as §1
[12] = test system: PBMC; assay: Induction of IL10 production in human PBMC at 10 ug/ml after 48 hrs by ELISA; assay type: functional, cell-based; summary of the method: as §1

Row | SMILES | Activity [1] | Activity [2] | Activity [3] | Activity [4] | Activity [5] | Activity [6] | Activity [7] | Activity [8] | Activity [9] | Activity [10] | Activity [11] | Activity [12]
1 | C[C@@H]1O[C@@H](O[C@@H]2[C@@H](O)[C@H](OCCc3ccc(O)c(O)c3)O[C@H](COC(=O)/C=C/c3ccc(O)c(O)c3)[C@H]2O)[C@H](O)[C@H](O)[C@H]1O [ISOACTEOSIDE] | 101.5 pg/mL | 175.5 pg/mL | <7.8 pg/mL | <7.8 pg/mL | <7.8 pg/mL | <7.8 pg/mL | inactive | inactive | inactive | inactive | inactive | inactive
2 | C[C@H]1C(=O)CC[C@@H]2[C@]1(C)CC[C@H]1[C@@]2(C)CC[C@@]2(C)[C@@H]3CC(C)(C)CC[C@]3(CO)CC[C@]12C [CANOPHYLLOL] | 2579.3 pg/mL | 2579.2 pg/mL | 47.3 pg/mL | 104.3 pg/mL | 132.5 pg/mL | 322.9 pg/mL | inactive | inactive | inactive | inactive | inactive | inactive
